The values below come from ChEMBL document CHEMBL5252510, “A Novel Potent Oral Series of VEGFR2 Inhibitors Abrogate Tumor Growth by Inhibiting Angiogenesis” (J Med Chem, 2016).

For data set [1], the target named is T1, Vascular endothelial growth factor receptor 2 (Homo sapiens, UniProt P35968). Description: Inhibition of VEGF-induced human VEGFR2 autophosphorylation transfected in CHO cells measured after 2 hrs by chemiluminescence assay. It counts as cell-based.
For data set [2], the target named is T1, Vascular endothelial growth factor receptor 2. Nature of the data set: Inhibition of human recombinant GST-fused VEGFR2 kinase domain transphosphorylation expressed in baculovirus expression system using poly-Glu-Tyr (4:1) as substrate measured after 10 mins in presence of gamma-[33P]-ATP by scintillation counting analysis.
Data set [3] deals with Mast/stem cell growth factor receptor Kit (Homo sapiens, UniProt P10721). Description: Inhibition of human recombinant GST-fused c-KIT expressed in baculovirus expression system using poly-Glu-Tyr (4:1) as substrate measured after 10 mins in presence of gamma-[33P]-ATP by scintillation counting analysis. The gist of the method:
(§1)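 GST-fused kinase domains were expressed in baculovirus and purified on glutathione-Sepharose. 10 min at ambient temperature, stopped with EDTA. Filter binding and scintillation counting. IC50 by linear regression of percent inhibition.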

The target of data set [4] is Angiopoietin-1 receptor (Homo sapiens) (UniProt Q02763). Nature of the data set: Inhibition of human recombinant GST-fused TIE2 expressed in baculovirus expression system using poly-Glu-Tyr (4:1) as substrate measured after 10 mins in presence of gamma-[33P]-ATP by scintillation counting analysis. The essentials: as §1
In data set [5] the target is Serine/threonine-protein kinase B-raf (Homo sapiens) (UniProt P15056). Description: Inhibition of human recombinant GST-fused BRAF expressed in baculovirus expression system using poly-Glu-Tyr (4:1) as substrate measured after 10 mins in presence of gamma-[33P]-ATP by scintillation counting analysis. The essentials: as §1
In data set [6] the target is Proto-oncogene tyrosine-protein kinase receptor Ret (Homo sapiens, UniProt P07949). Nature of the data set: Inhibition of RET (unknown origin) autophosphorylation expressed in mouse NIH3T3 cells by ELISA-based assay. It counts as cell-based. The essentials: (§2)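 Cells were stimulated with the respective ligand. Receptor tyrosine kinase autophosphorylation in the presence of compound was quantified by ELISA.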
For orientation: In an ELISA, binding on a coated surface is turned into a signal by an enzyme label.

Data set [7] is described as follows: Clearance in OFA rat at 1 mg/kg, iv measured upto 24 hrs by HPLC/UV analysis. It counts as ADME, organism-based. Conditions: in vivo. The gist of the method: (§3)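 Catheters were placed in the femoral artery and vein of female OFA rats, followed by 96 h recovery. IV doses went into the femoral vein: 2.5 mg/kg in ethanol/dimethylisosorbide/PEG400/5 % glucose (10/15/35/40), or 1 mg/kg in NMP/PEG200 (30:70). Plasma samples at 5, 15, 30 min and 1, 2, 4, 6, 8, 24 h. Parameters reported over 24 h. n=2–4.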

The target of data set [8] is Platelet-derived growth factor receptor beta (Homo sapiens, UniProt P09619). Description: Inhibition of PDGFR (unknown origin) autophosphorylation expressed in mouse BALB/3T3 clone A31 cells by ELISA-based assay. The data set is classed as cell-based. The gist of the method: as §2
Data set [9] deals with Mast/stem cell growth factor receptor Kit (Homo sapiens, UniProt P10721, K642E). Description: Inhibition of KIT K642E mutant (unknown origin) autophosphorylation expressed in human GIST882 cells by ELISA-based assay. The data set is classed as cell-based. The essentials: as §2
Data set [10] deals with Epidermal growth factor receptor (Homo sapiens, UniProt P00533). Description: Inhibition of EGFR (unknown origin) autophosphorylation expressed in human A-431 cells by ELISA-based assay. It counts as cell-based. The essentials: as §2
In the next data set the target is Bcr/Abl fusion protein (Homo sapiens, UniProt P00519). Nature of the data set: Inhibition of BCR-ABL (unknown origin) autophosphorylation expressed in mouse 32D cells by ELISA-based assay. The data set is classed as cell-based. The essentials:
as §2

The subject of data set [11] is Mus musculus. Description: Anti-angiogenesis activity in FVB mouse model assessed as inhibition of VEGF-induced tissue TIE-2 level at 0.3 mg/kg, po qd treated for 4 to 6 hrs prior to chamber implantation and continuing for 4 days measured after 24 hrs post last dose by ELISA analysis. It counts as functional, organism-based. Conditions: time 5.0 day. The gist of the method:
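Female FVB mice (18-20 g), porous chambers with VEGF (2 μg/mL) in 0.8 % w/v agar containing heparin 20 U/mL implanted s.c. in flank; compound p.o. once daily in 100 % PEG200 (5 mL/kg) from 4-6 h before implantation for 4 days; tissue removed 24 h after last dose, weighed, lysate assayed for TIE-2 by sandwich ELISA; n=6 per dose, mean ± SEM.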

Data set [12] in a line: Clearance in OFA rat at 2.5 mg/kg, iv measured upto 24 hrs by HPLC/UV analysis. It counts as ADME, organism-based. The conditions noted are these: in vivo. The gist of the method: as §3
Data set [13] can be described thus: Antitumor activity against rat BN472 cell implanted in Brown-Norway rat assessed as tumor growth inhibition by measuring T/C ratio at 3 mg/kg, po qd measured upto 14 days. The data set is classed as functional. Conditions: time <= 14 day. The essentials: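 Female Brown-Norway rats (160-180 g) given 3 mm³ BN472 tumor fragments in mammary fat pads; at about 200 mm², randomized into groups of 7-8 and dosed orally with compound or PEG300 vehicle over 14 days; tumor growth followed, T/C computed; significance by 2-way RM-ANOVA.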

For data set [14], the species on record is Mus musculus. Nature of the data set: Antiangiogenic activity in C57BL/6jNpa mouse harbouring mouse B16-BL6 cells assessed as reduction in iAUEC level measured after 3 days by DCE-MRI assay relative to control. The data set is classed as functional. More on the design: scale not given: the % may be the effect or the level left. The conditions noted are these: time 3 day. The essentials:
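C57BL/6JNpa mice bearing B16/BL6 cervical lymph-node metastases, at least 8 per group, anaesthetized and given contrast agent; DCE-MRI Ktrans and iAUEC (permeability) and Vp (plasma volume) measured before and again after daily treatment; change per mouse recorded, mean ± SEM, one-way ANOVA with Holm-Sidak comparisons versus vehicle.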

Data set [15] relates to B16-BL6. Description: Antitumor activity against mouse B16-BL6 cells implanted in C57BL/6jNpa mouse assessed as primary tumor growth inhibition at 3 mg/kg, po qd administered every 2 days started on day 7 post implantation measured after 21 days. The conditions noted are these: time 7-21 day. It counts as functional, organism-based. The gist of the method: (§4)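 Female C57BL/6JNpa mice, 50000 B16/BL6 cells intradermally in both ear pinnae; primary tumor area (mm²) imaged days 7, 14, 21; randomized day 7 into groups of 5-6, oral dosing in PEG200 or PEG300 vehicle daily (or every 2 days) for 14 days; day 21 cervical lymph nodes weighed, metastasis lysates assayed for TIE-2 by ELISA; T/C ratios.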

In data set [16] the test system is B16-BL6. Description: Antitumor activity against mouse B16-BL6 cells implanted in C57BL/6jNpa mouse assessed as primary tumor growth inhibition by measuring T/C ratio at 1 mg/kg, po qd administered every 2 days started on day 7 post implantation measured after 21 days. The conditions noted are these: time 7-21 day. It counts as functional. The gist of the method: as §4

The next data set relates to BN472 cell. Description: Antitumor activity against rat BN472 cell implanted in Brown-Norway rat assessed as reduction in cell growth at 3 mg/kg, po qd measured upto 14 days by Ki67 staining based microscopic analysis. It counts as functional, organism-based. Conditions: time <= 14.0 day. The gist of the method: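 BN472-bearing Brown-Norway rats dosed orally; Hoechst dye i.v. shortly before sacrifice to mark perfused vessels; tumors cryosectioned at 10 micron, blocked in 10 % goat serum/0.1 % Triton X-100, stained with rabbit anti-Ki67 (1:200) or anti-caspase 3 (1:10) and fluorescent secondary antibodies; fluorescence microscopy.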

pIC50: −log10 of the molar value. Calls of active or inactive are those of the source. No cut-off for these calls is given here. Some results are limits rather than exact numbers.

Regarding `O=C(Nc1cccc(C(F)(F)F)c1)c1cccc2cc(Oc3cc(CO)ncn3)ccc12` [BFH-772], the pIC50 was 8.34 in data set [1]; 8.57 in [2]; less than 5.70 in [3]; 7.52 in data set [6]; 7.52 in data set [8]; 7.52 in data set [9]. For the same molecule, the pIC50 (in [10]; against Bcr/Abl fusion protein) was less than 6.30 throughout. The inhibition entry in [4] and in data set [5] was “Active” throughout. The clearance in data set [7] was 3 mL/min/kg. Also, in the data set with Mus musculus [11], the outcome was Active.
As to `Nc1nccc(Oc2ccc3c(C(=O)Nc4cccc(C(F)(F)F)c4)cccc3c2)n1`, the pIC50 in data set [1] is 8.38; in data set [2] it was 8.05; in data set [3], less than 5.00; in [6] it was 7.52; in data set [8], 7.52; in data set [9], 7.52. Also, the pIC50 (in [10]; against Bcr/Abl fusion protein) was less than 6.30 each time. The inhibition entry in data set [4] and in data set [5] was “Active” each time. Moreover, the clearance in data set [12] is 11 mL/min/kg. In data set [13], the T/C came out at 35.5.
As to `Nc1nccc(Oc2ccc3c(C(=O)Nc4ccc(F)c(C(F)(F)F)c4)cccc3c2)n1`, the outcome with Mus musculus [11], in the data set with B16-BL6 [15] and in the data set with BN472 cell was Active. Also, in the data set filed under Mus musculus [14], the Activity is listed as 65%. In addition, the T/C with B16-BL6 [16] is given as 0.6; in [13], 5.6.

Broadly, the pIC50 is the IC50 on a negative log10 scale, so that one unit is a factor of ten. As a reminder, the clearance is a measure of how efficiently the substance is removed, as volume per time.
